Experiment [1] relates to Staphylococcus aureus. Kind of experiment: Antimicrobial activity against intracellular hospital acquired methicillin-resistant Staphylococcus aureus ATCC 33591 infected in activated human THP-1 cells assessed as decrease in bacterial count from original inoculum at high compound concentration after 24 hrs at pH 7.4. The experiment is classed as functional. Summed up:
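THP-1 cells activated by 24-h culture with phorbol myristate acetate 2 mg/liter, then infected like unactivated THP-1. Cloxacillin dose range in mg/liter for 24 h. CFU per mg cell protein relative to the original inoculum, n = 3. Emin and Emax extrapolated from a Hill fit (slope 1), with EC50 as total drug; static concentration by graphical interpolation.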

In experiment [2] the test system is Staphylococcus aureus. Kind of experiment: Antimicrobial activity against intracellular beta-lactamase negative methicillin-susceptible Staphylococcus aureus ATCC 25923 infected in human keratinocytes assessed as decrease in bacterial count from original inoculum at high compound concentration after 24 hrs at pH 7.4. Format: functional. The method, boiled down:
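Primary human skin keratinocytes or Calu-3 bronchial epithelial cells infected with MSSA ATCC 25923 at 5 × 10⁷ to 1 × 10⁸ bacteria/ml, 2 h internalization. Postphagocytosis inoculum 1.5 × 10⁶ to 3.0 × 10⁶ CFU/mg protein. Cloxacillin concentration range for 24 h; CFU/mg protein change vs. inoculum (n = 3). Hill fit gives Emin/Emax; static concentration by graphical interpolation.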

Experiment [3] concerns Staphylococcus aureus. Kind of experiment: Antimicrobial activity against intracellular hospital acquired methicillin-resistant Staphylococcus aureus ATCC 33591 infected in human Calu3 cells assessed as decrease in bacterial growth after 24 hrs at pH 7.4. Format: functional, organism-based. Conditions: ATCC 33591, Calu-3, 24 h. The method, boiled down:
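Primary human skin keratinocytes or Calu-3 bronchial epithelial cells, given an inoculum of 5 × 10⁷ to 1 × 10⁸ bacteria/ml and 2 h for internalization. Post-phagocytosis load 1.5 × 10⁶ to 3.0 × 10⁶ CFU per mg cell protein. Cloxacillin dose range in mg/liter for 24 h, n = 3. Hill-derived Emin, Emax and EC50; static concentration interpolated.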

In experiment [4] the test system is Staphylococcus aureus. Kind of experiment: Antimicrobial activity against beta-lactamase negative methicillin-susceptible Staphylococcus aureus ATCC 25923 infected in human THP-1 cells assessed as increase in bacterial count from original inoculum at low compound concentration after 24 hrs at pH 7.4. Format: functional.
The subject of experiment [5] is Staphylococcus aureus. Nature of the experiment: Bacteriostatic activity against beta-lactamase negative methicillin-susceptible Staphylococcus aureus ATCC 25923 infected in human THP-1 cells assessed as decrease in bacterial growth after 24 hrs at pH 7.4. The experiment is classed as functional.
The subject of experiment [6] is Staphylococcus aureus. Kind of experiment: Bacteriostatic activity against hospital acquired methicillin-resistant Staphylococcus aureus ATCC 33591 infected in human THP-1 cells assessed as decrease in bacterial growth after 24 hrs at pH 7.4. Format: functional. The method, boiled down:
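THP-1 macrophages, unactivated, infected with MRSA ATCC 33591. Cloxacillin over a range of extracellular concentrations (mg/liter) with a 24-h exposure. CFU per mg cell protein as change from the original inoculum, n = 3. Hill equation fitted with slope factor 1; static concentration (no change from inoculum) read by graphical interpolation.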

The test system of experiment [7] is Staphylococcus aureus. Nature of the experiment: Antimicrobial activity against constitutive beta-lactamase negative methicillin-resistant Staphylococcus aureus COL NRS100 by broth microdilution method at pH 7.4. The experiment is classed as functional. On the technique in general: Broth dilution looks for growth in wells or tubes with falling amounts of substance.

Experiment [8] has as its system Staphylococcus aureus. Nature of the experiment: Antimicrobial activity against hospital acquired methicillin-resistant Staphylococcus aureus N4120210 obtained from urinary tract infection patient by broth microdilution method at pH 7.4. Format: functional. Conditions: N4120210, Urine. Summed up: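 Minimal inhibitory concentration by broth microdilution at pH 7.4, read in mg/liter. The MRSA genotype was confirmed by mecA PCR, and the SCCmec subgroup was assigned by multiplex PCR.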

Experiment [9] deals with Staphylococcus aureus. Kind of experiment: Antimicrobial activity against animal acquired methicillin-resistant Staphylococcus aureus N7112046 by broth microdilution method at pH 7.4. The experiment is classed as functional.
The subject of experiment [10] is Staphylococcus aureus. Nature of the experiment: Antimicrobial activity against hospital acquired methicillin-resistant Staphylococcus aureus HMC546 infected in human THP-1 cells assessed as increase in bacterial count from original inoculum at low compound concentration after 24 hrs at pH 5.5. The experiment is classed as functional. Summed up:
(§1)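 Bacteria phagocytosed by unactivated human THP-1 macrophages, then incubated 24 h with extracellular antibiotic at about 0.01× to 100× the pH 5.5 broth MIC. CFU per mg cell protein counted against the original inoculum, n = 3. A Hill-equation fit (slope factor 1) gave Emin and Emax, extrapolated to infinitely low and high concentration, and EC50. Static concentration was graphically interpolated.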

The test system of experiment [11] is Staphylococcus aureus. Nature of the experiment: Antimicrobial activity against Panton-valentine leukocidin positive community acquired methicillin-resistant Staphylococcus aureus N4090440 obtained from wound infection of patient infected in human THP-1 cells assessed as increase in bacterial count from original inoculum at low compound concentration after 24 hrs at pH 5.5. Format: functional. Summed up: as §1

For experiment [12], the system named is Staphylococcus aureus. Kind of experiment: Antimicrobial activity against hospital acquired methicillin-resistant and vancomycin-intermediate Staphylococcus aureus NRS18 obtained from wound, skin and soft tissue infection of patient infected in human THP-1 cells assessed as increase in bacterial count from original inoculum at low compound concentration after 24 hrs at pH 5.5. Format: functional. Summed up: (§2)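 Human THP-1 macrophages infected with each S. aureus strain. Cloxacillin added extracellularly at about 0.01× to 100× the broth MIC measured at pH 5.5, with gentamicin 0.5 mg/liter to stop extracellular growth. Incubated 24 h. CFU counted per mg cell protein as change from the post-phagocytosis inoculum, n = 3. Emin, Emax and EC50 from a Hill fit; static concentration by graphical interpolation.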

The test system of experiment [13] is Staphylococcus aureus. Kind of experiment: Antimicrobial activity against hospital acquired methicillin-resistant and vancomycin-intermediate Staphylococcus aureus NRS126 obtained from bloodstream infection of patient infected in human THP-1 cells assessed as increase in bacterial count from original inoculum at low compound concentration after 24 hrs at pH 5.5. The experiment is classed as functional. The method, boiled down:
as §1

The test system of experiment [14] is Staphylococcus aureus. Nature of the experiment: Antimicrobial activity against Panton-valentine leukocidin positive community acquired methicillin-resistant Staphylococcus aureus N4090440 obtained from wound infection of patient infected in human THP-1 cells assessed as decrease in bacterial count from original inoculum at high compound concentration after 24 hrs at pH 5.5. The experiment is classed as functional. Summed up:
as §1

The subject of experiment [15] is Staphylococcus aureus. Kind of experiment: Antimicrobial activity against hospital acquired methicillin-resistant Staphylococcus aureus N4120032 obtained from wound infection opf patient infected in human THP-1 cells assessed as decrease in bacterial growth after 24 hrs at pH 5.5. Format: functional, organism-based. The note with it: N4120032, THP-1, 24 h. Summed up:
as §1

Experiment [16] concerns Staphylococcus aureus. Kind of experiment: Antimicrobial activity against hospital acquired methicillin-resistant and vancomycin-intermediate Staphylococcus aureus NRS18 obtained from wound, skin and soft tissue infection of patient infected in human THP-1 cells assessed as decrease in bacterial growth after 24 hrs at pH 5.5. The note with it: NRS18, THP-1, 24 h. Format: functional, organism-based. Summed up:
as §1

In experiment [17] the test system is Staphylococcus aureus. Kind of experiment: Bacteriostatic activity against beta-lactamase negative methicillin-susceptible Staphylococcus aureus ATCC 25923 infected in human THP-1 cells assessed as decrease in bacterial growth after 24 hrs at pH 5.5. Format: functional. The method, boiled down: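 MSSA ATCC 25923 phagocytized by unactivated THP-1 macrophages; extracellular antibiotic from about 0.01× to 100× the broth MIC at pH 5.5, with gentamicin 0.5 mg/liter to block extracellular growth. CFU per mg cell protein counted at 24 h vs. original inoculum (n = 3). A Hill equation (slope factor 1) gives Emin/Emax, extrapolated to infinitely low/high concentration. Static concentration is read by graphical interpolation.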

Experiment [18] has as its system Staphylococcus aureus. Kind of experiment: Bacteriostatic activity against Panton-valentine leukocidin positive community acquired methicillin-resistant Staphylococcus aureus N4090440 infected in human THP-1 cells assessed as decrease in bacterial growth after 24 hrs at pH 5.5. Format: functional. The method, boiled down:
as §2

Experiment [19] deals with Staphylococcus aureus. Kind of experiment: Bacteriostatic activity against hospital acquired methicillin-resistant and vancomycin-intermediate Staphylococcus aureus NRS126 infected in human THP-1 cells assessed as decrease in bacterial growth after 24 hrs at pH 5.5. Format: functional. The method, boiled down:
as §2

In brackets after ≈: the same amount, converted by molar mass. Some results are limits rather than exact numbers.

As to `Cc1onc(-c2ccccc2Cl)c1C(=O)N[C@@H]1C(=O)N2[C@@H]1SC(C)(C)[C@@H]2C(=O)O` [CLOXACILLIN], the log10cfu in experiment [1] came to 0.7; in experiment [2] it was 0.95; in experiment [4], 1.79; in [10] it was 2.06; in experiment [11], 2.51; in experiment [12], 2.07. Further, the results for the log10cfu in [13] and in experiment [14] were 2.76 and 0.45, respectively. Further, the EC50 stood at 0.39 µg/mL (≈ 0.895 µM) in experiment [3], 9.26 ×MIC in experiment [15] and 3.96 ×MIC in [16]. In addition, the Activity in [5] stood at 0.6 mg/L; in [6], 0.9 mg/L; in [17], 11 ×MIC; in [18] it was 17.4 ×MIC; in experiment [19], 20.9 ×MIC. Moreover, the results for the minimal inhibitory concentration (MIC) in experiment [7], in [8] and in [9] were more than 512 µg/mL, 2 µg/mL (≈ 4.59 µM) and 512 µg/mL (≈ 1170 µM), respectively.

In general, MIC refers to the least concentration at which growth counts as inhibited.
